FN deposit inh: fibronectin deposition inhibition; AH1F fibroblasts, Alexa488-fibronectin deposition fluorescence, overnight; inhibition, % at 12.6 µM; 0.086% of 350,000 active; AID 743247;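 active = mean inhibition across replicates of 30% or more, regardless of how many single replicates reach that level; inconclusive = mean under 30% yet at least half of replicates reach 30%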;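 also: positive control wells lacked labelled fibronectin entirely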
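material = AH1F fibroblast monolayer depositing Alexa488-labelled fibronectin into matrix | amount = 10000 AH1F cells/well | buffer or medium = DMEM plus 2% serum, read in PBS | incubation = 1 h cell adhesion before compound, then overnight fibronectin incubation | detection = fluorescence at 485 nm excitation, 525 nm emission | evaluation = percent inhibition as loss of matrix-bound fibronectin fluorescence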
Env fusion inh: blocks HIV Env-driven cell-cell fusion; HeLa-JRFL Env/CEM21 cell fusion, luciferase; inhibition, % at 12.3 µM; 1.1% of 360,000 active;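 active = mean replicate inhibition score of at least 50 and every replicate individually at or above 50; inconclusive = only one of the two criteria met; inactive = mean below 50 and not all replicates reaching 50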;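 also: 0% = plate neutral controls and 100% = maraviroc near 300 nM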
INS-1E GSIS act: GLuc luminescence reporter in INS-1E cells, primary screen for activators of glucose-dependent secretion of insulin; AID 743287; INS-1E GLuc reporter insulin secretion, 2-3 h; activation, % at 16.6 µM; 0.61% of 370,000 active;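 active = lowest replicate activation of at least 40%, so every replicate reaches that level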;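 also: 0% = median of neutral control wells and 100% = median of IBMX positive control wells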
PDI turbidity: inhibitors of human protein disulfide isomerase; 0.052% of 350,000 active; inhibition, % at 10 µM; P07237; PDI insulin aggregation turbidity, A650, 90 min;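 active = mean inhibition across replicates of 30% or more, whatever share of single replicates reach that level; inconclusive = mean inhibition below 30% while every single replicate reaches 30%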
ERp5 block: inhibitors of human ERp5; ERp5 insulin aggregation, absorbance 650 nm, 90 min; inhibition, % at 9.99 µM; 0.05% of 350,000 active;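 active = mean replicate inhibition above about 25%, with every replicate also reaching it, limit read from the data, passing the limit was not always enough; inconclusive = only one of those two criteria met; inactive = neither criterion met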
Target sequence (Q15084 whole entry, looked up): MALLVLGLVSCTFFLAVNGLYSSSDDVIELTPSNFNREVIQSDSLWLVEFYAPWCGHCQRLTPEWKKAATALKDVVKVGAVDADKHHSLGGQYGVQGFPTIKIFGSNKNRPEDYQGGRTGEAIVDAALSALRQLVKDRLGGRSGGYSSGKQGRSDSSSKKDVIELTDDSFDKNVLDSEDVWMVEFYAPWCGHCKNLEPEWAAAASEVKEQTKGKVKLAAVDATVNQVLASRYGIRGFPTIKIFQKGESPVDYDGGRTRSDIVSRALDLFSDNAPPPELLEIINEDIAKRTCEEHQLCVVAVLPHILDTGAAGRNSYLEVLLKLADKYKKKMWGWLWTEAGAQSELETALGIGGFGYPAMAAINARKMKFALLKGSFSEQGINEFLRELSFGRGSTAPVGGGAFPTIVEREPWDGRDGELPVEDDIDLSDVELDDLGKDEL
Active calls of the source: *; ? = inconclusive; · = not tested or not shown; ! = repeats disagree; [ ] = another dose, or the depositor's remark. Most compounds without a hit are left out; they make up all but 1.4% or so of the library.

SMILES | FN deposit inh | Env fusion inh | INS-1E GSIS act | PDI turbidity | ERp5 block
CCC(=O)Nc1ccc2c(c1)C(=O)N(C)[C@H]1CC[C@@H](CC(=O)NCC3CCCCC3)O[C@H]1CO2 | -10.5 | 1.1[16.7 µM] | -7.9 | · | -5.2
CCC(C)(C)C1CCc2c(sc(NC(=O)c3cccs3)c2C(N)=O)C1 (stereo not given) | -0.3 | -37.9 | 0.8 | -0.2 | 0.7
COc1ccc(/C=N/NC(=O)c2ccc(COc3ccccc3Cl)o2)c(OC)c1C | 6.4 | 26.0 | 151.6* | 1.2 | ·
Cn1c(=O)n(Cc2ccccc2Br)c2ccccc21 | -1.1 | -15.3 | 50.3* | 1.5 | 4.4
O=C(c1cccc(F)c1)N1CC(=O)N2[C@H](C1)[C@@H](c1ccc(C3=CCCC3)cc1)[C@@H]2CO | -11.7 | · | 6.8 | · | 3.5
C[C@H]1CN([C@@H](C)CO)C(=O)Cc2cc(NC(=O)NC3CCCCC3)ccc2O[C@@H]1CN(C)S(=O)(=O)c1ccc(Cl)cc1 | · | -0.4[16.7 µM] | 6.4 | · | -6.0
CNC[C@@H]1Oc2c(NS(=O)(=O)c3ccc(F)cc3)cccc2C(=O)N([C@@H](C)CO)C[C@H]1C | · | -14.9[16.7 µM] | -3.9 | · | -1.1
O=C1C(Nc2ccc(O)cc2)=C/C(=N/S(=O)(=O)c2cccs2)c2ccccc21 | 16.6 | 94.8* | -1.9 | -1.6 | 0.8
COc1ccc(-c2ncncc2-c2ccc(OC)c(OC)c2)c(O)c1 | -1.6 | 23.7 | 17.7 | -1.4 | 3.0
CN(C)c1nc(NCc2ccccc2)nc(SCC(=O)Nc2ccc(Cl)c(Cl)c2)n1 | -9.5 | 57.1* | -29.8 | 2.3 | ·
O=C(Nc1ccc(F)cc1)Nc1cc(OCC(F)(F)F)cc(OCC(F)(F)F)c1 | -1.5 | 70.1* | 127.6* | 3.8 | ·
COc1ccc(-c2ccc([C@@H]3[C@H]4CN(Cc5ccc(F)cc5)CC(=O)N4[C@H]3CO)cc2)cc1 | · | · | -23.6 | · | -3.2
Cc1ccccc1N1CCN(C(=O)c2ccc(Oc3ccc(C(F)(F)F)cn3)cc2)CC1 | 1.8 | 68.4* | -14.0 | -2.3 | ·
COCC(C)n1c(SCc2nc(N)nc(Nc3ccccc3C)n2)nc2ccccc2c1=O (stereo not given) | 32.5* | -48.4 | · | 4.1 | ·
C[C@@H]1CN([C@H](C)CO)C(=O)c2cc(C#Cc3ccccn3)cnc2O[C@@H]1CN(C)Cc1ccccc1 | -10.2 | -25.9[16.7 µM] | 0.4 | · | ·
COc1ccc(S(=O)(=O)N(C)C[C@H]2Oc3c(NC(=O)Nc4c(C)noc4C)cccc3C(=O)N([C@@H](C)CO)C[C@@H]2C)cc1 | 3.3 | ? | 7.3 | · | ·
COc1ccccc1S(=O)(=O)N[C@@H]1CC[C@H](CCNC(=O)C2CCCCC2)O[C@@H]1CO | -5.4 | -10.8[16.7 µM] | 18.9 | · | 1.2
COc1cc(C)nc(NCc2ccccc2)n1 | 2.3 | -92.1 | · | -6.1 | ·
COC(=O)c1cc(C(=O)c2ccc(C(C)(C)C)cc2)c[nH]1 | 42.9* | -2.1 | -19.2 | 4.8 | 2.8
CCN(C1CCCCC1)S(=O)(=O)c1ccc(S(=O)(=O)N(CC(=O)Nc2ccccc2)C2CC2)cc1 | · | 74.8* | · | 0.0 | ·
O=C(C[C@H]1CC[C@H](NC(=O)Nc2cccc(F)c2)[C@H](CO)O1)NCC1CCCCC1 | -3.0 | 3.9[16.7 µM] | -3.6 | · | -1.8
c1ccc(CSc2nnc([C@@H]3CCCN3)o2)cc1 | 9.1 | 93.7* | · | 3.0 | ·
CCCC(=O)Nc1ncnc2c1ncn2[C@@H]1O[C@@H]2COP(=O)(O)O[C@H]2[C@H]1OC(=O)CCC | -2.0 | -5.8 | · | 4.7 | -3.9
O=C(CS(=O)c1ccc(C(F)(F)F)cc1[N+](=O)[O-])Oc1ccccc1 (stereo not given) | 13.3 | -113.7 | · | -0.2 | ·
O=C(O)c1ccc(Oc2ccc(C(F)(F)F)cn2)cc1 | 3.4 | -15.8 | 13.1 | -2.1 | 4.2
SMILES | FN deposit inh | Env fusion inh | INS-1E GSIS act | PDI turbidity | ERp5 block
CCC(=O)N1C[C@H](C)[C@@H](OC)CN(C)C(=O)c2cc(NS(=O)(=O)CC)ccc2OC[C@H]1C | -10.4 | 7.0[16.7 µM] | -6.1 | · | 1.9
CC(=O)N(C)c1ccc(OCC(O)Cn2c3ccc(Cl)cc3c3cc(Cl)ccc32)cc1 (stereo not given) | 11.8 | 129.9* | · | 2.1 | ·
C[C@H](CO)N1C[C@H](C)[C@H](CN(C)S(=O)(=O)c2ccc(F)cc2)Oc2ccc(NC(=O)C3CCCCC3)cc2C1=O | -3.1 | · | 1.7 | · | 3.9
FC(F)(F)c1cc(CCN2CCNC[C@@H]2c2ccccc2)cc(C(F)(F)F)c1 | -5.9 | -4.2 | 114.6* | 2.5 | -4.0
CCc1nc2ccc(C(=O)NCCCN3CCCC3=O)cn2c1N(CCC(C)C)CCN(C)C | -6.4 | 12.9 | 48.7* | 6.3 | 2.0
CCCC#Cc1ccc2c(c1)O[C@@H](CN(C)S(=O)(=O)c1cccc(F)c1)[C@@H](C)CN([C@H](C)CO)S2(=O)=O | · | 63.6*[16.7 µM] | -9.1 | · | -1.3
CCCCOCCCNC(=O)C[C@@H]1C[C@@]2(C(=O)OC)CCCCC=C2N(Cc2ccco2)C1=O | -3.9 | 62.5* | -5.5 | · | -2.7
C[C@H](CO)N1C[C@H](C)[C@@H](CN(C)C(=O)Nc2ccccc2)Oc2c(NC(=O)c3ccc(-c4nccs4)cc3)cccc2C1=O | · | -14.3[16.7 µM] | -3.9 | · | -3.1
N#C[C@@H]1[C@@H](c2ccccc2-c2ccc(F)cc2)[C@H](CO)N1C(=O)NC1CCCC1 | -8.8 | · | -29.6 | · | -1.7
O=C(c1ccc(Cl)c(Cl)c1)N1CCC(=O)N(C(COCc2cccc(Cl)c2)Cc2ccccc2)CC1 (stereo not given) | 11.3 | 90.7* | · | -0.5 | -0.6
COc1ccc(NC(=O)C2CCN(c3nc(C)cc(C)n3)CC2)cc1 | -3.0 | -60.1 | · | -12.1 | ·
Cc1noc(C)c1NC(=O)N(C)C[C@@H]1Oc2ccc(NC(=O)NC3CCCCC3)cc2CC(=O)N([C@@H](C)CO)C[C@H]1C | · | -24.6[16.7 µM] | 12.3 | · | -0.3
O=C(CSCc1nc2ccccc2[nH]1)Nc1ccc(Oc2ccccc2)cc1 | 13.2 | 18.4 | -31.4 | -3.5 | ·
Cc1cc(NCCCn2ccnc2)n2nc(-c3ccc(Cl)cc3)cc2n1 | 3.9 | -10.2 | 13.8 | 27.3 | -1.5
Cc1noc(C)c1NC(=O)N(C)C[C@H]1Oc2c(NC(=O)C3CCCCC3)cccc2C(=O)N([C@H](C)CO)C[C@@H]1C | -3.6 | -28.2 | 41.3*! | 0.3 | 2.4
COc1ccccc1-c1nc(SCC(=O)Nc2ccccc2)n[nH]1 | 2.5 | -2.1 | -5.0 | 10.3 | -3.9
CC(C)NC(=O)N[C@@H]1CC[C@H](CCn2cc(-c3ccc(F)cc3)nn2)O[C@H]1CO | · | 5.3[16.7 µM] | 8.8 | · | -0.4
Nc1[nH]c(C(=O)c2ccccc2)c(-c2ccc(Cl)cc2Cl)c1C(=O)c1ccc(Cl)cc1 | -43.8 | 21.8 | -28.5 | · | 6.3
CCN(CC)S(=O)(=O)c1ccc(Oc2ccc(S(=O)(=O)N(CC)CC)cc2)cc1 | -4.5 | 61.9* | · | -4.0 | ·
CC(C)(C)Nc1nc(SCc2ccccc2)nc(N2CCOCC2)n1 | 1.2 | 28.0 | · | 1.6 | ·
CCN(CC)C1=CC(=[N+]2CCCC2)CC(C)(C)C1 | -5.5 | ? | -27.2 | -2.1 | ·
Cc1cc(C)cc(-n2c(SC(C)C(=O)NCc3ccc4c(c3)OCO4)nc3ccccc3c2=O)c1 (stereo not given) | -0.2 | 64.2* | · | -11.0 | 4.1
c1ccc(OCc2nn3c(C4CCCCC4)nnc3s2)cc1 | -2.4 | 63.2* | -1.3 | -0.7 | ·
Cc1noc(C)c1NC(=O)NCC[C@@H]1CC[C@@H](NC(=O)Nc2cccc(Cl)c2)[C@@H](CO)O1 | -15.1 | 5.8[16.7 µM] | 3.5 | · | 0.5
COc1ccc(C#Cc2ccc([C@@H]3[C@@H](CO)N4CCCCN(Cc5ccncc5)C[C@@H]34)cc2)cc1 | · | · | 7.3 | · | 2.4
